Kir21 inh: Kir2.1 (mouse) channel inhibition; HEK293-Kir2.1, FluxOR thallium flux fluorescence; stronger effect = lower value; B-score at 10 µM; 310,000 tested, 0.85% active;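 active = fluorescence ratio B-score at or below minus 3 SD of library scores, with starting-brightness B-score within 2 SD, cut at about -4.2 in these data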;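 note: channel flux triggered by added potassium and thallium sulfate stimulus; B-score of peak minus minimum fluorescence over baseline after thallium stimulus; more negative B-score means stronger Kir2.1 block with less thallium influx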
KCNK3 inh: human KCNK3 channel inhibition, primary screen; 340,000 tested, 0.84% active; B-score at 10 µM; O14649; CHO-KCNK3 thallium flux, FluxOR fluorescence; stronger effect = lower value;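 active = B-score under library mean minus 4 SD, starting fluorescence ratio at most library mean plus 5 SD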;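 note: more negative B-score means stronger inhibition of thallium flux through KCNK3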
KCNK9 inh: human KCNK9 channel inhibition | Q9NPC2 | HEK293 KCNK9, FluxOR thallium flux fluorescence; stronger effect = lower value | B-score at 10 µM | 310,000 tested, 1.2% active | AID 488922;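 active = ratio B-score over 3 SD below the library mean, with starting fluorescence within 5 SD of its mean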;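 note: negative B-score means less thallium flux so channel inhibition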
KCNQ1 pot: potentiates or activates the human KCNQ1 potassium channel; P51787; CHO-K1 KCNQ1, thallium flux FluxOR fluorescence; stronger effect = higher value; B-score at 10 µM; 310,000 tested, 0.35% active; AID 2648;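 active = fluorescence ratio B-score, a plate-corrected score, at least three library SD, with initial intensity B-score within 5 SD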
Target sequence (P51787 whole entry, looked up): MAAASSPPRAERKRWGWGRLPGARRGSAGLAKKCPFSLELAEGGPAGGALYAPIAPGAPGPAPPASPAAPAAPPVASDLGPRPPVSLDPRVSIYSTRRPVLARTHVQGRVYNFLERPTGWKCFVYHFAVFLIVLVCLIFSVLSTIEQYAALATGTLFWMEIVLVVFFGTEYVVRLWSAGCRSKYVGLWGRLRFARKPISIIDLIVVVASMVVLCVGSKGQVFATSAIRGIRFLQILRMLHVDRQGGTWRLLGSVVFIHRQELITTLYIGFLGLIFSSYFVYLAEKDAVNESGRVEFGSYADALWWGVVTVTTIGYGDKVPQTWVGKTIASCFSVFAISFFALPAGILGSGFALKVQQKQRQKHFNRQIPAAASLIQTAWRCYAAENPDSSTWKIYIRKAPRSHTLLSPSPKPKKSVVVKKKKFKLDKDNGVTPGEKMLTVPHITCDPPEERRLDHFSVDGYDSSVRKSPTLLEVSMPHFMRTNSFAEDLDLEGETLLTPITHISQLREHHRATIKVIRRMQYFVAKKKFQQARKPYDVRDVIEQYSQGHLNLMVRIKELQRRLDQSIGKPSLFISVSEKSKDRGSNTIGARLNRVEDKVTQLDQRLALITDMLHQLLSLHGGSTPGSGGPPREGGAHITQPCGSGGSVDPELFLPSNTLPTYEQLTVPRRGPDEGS
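assay system = KCNQ1-transfected CHO-K1 cells | medium = assay buffer with matched DMSO | probe or stimulus = depolarizing K+/Tl+ stimulus, K2SO4 and Tl2SO4 each 12.5 mM in 5x stock | dosing = single dose | incubation = dye 90 min, compound 20 min, room temperature | detection = kinetic FluxOR fluorescence, 10 s baseline plus 110 s post-stimulus | evaluation = ratio B score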
KCNQ1 inh: blocks the human KCNQ1 potassium channel. P51787. CHO-K1 KCNQ1, FluxOR thallium flux fluorescence; stronger effect = higher value. B-score at 10 µM. 310,000 tested, 1.3% active;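 active = compounds whose thallium flux B-score, printed positive for inhibition, exceeds three library SD while starting fluorescence stays within three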;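 note: channel opened by potassium depolarization with thallium stimulus after 20 min compound exposure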
hERG protect: shields human hERG channel from block by proarrhythmic agents; AID 1511; activation (rescue from dofetilide block), less the hit threshold, % at 10 µM; Q12809; 310,000 tested, 0.51% active; CHO-hERG, FluxOR thallium flux, dofetilide IC70 present;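 active = activation above the mean of controls blocked by dofetilide plus 5 SD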;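 note: thallium influx through hERG after potassium depolarization seen as dye fluorescence rise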
KCNQ1 inh valid: human KCNQ1 channel inhibition, validation assay. AID 588353. KCNQ1 cell line, FluxOR thallium flux fluorescence. shares compounds with KCNQ1 inh. 1,600 tested, 93% active. inhibition, % at 10 µM;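 active = primary screen active, with duplicate mean exceeding buffer control mean plus 3 SD of buffer wells, cut at about 28% in these data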;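 note: 0% = buffer control ratio and 100% = XE991 inhibitor control ratio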
CHO Tl flux: KCNQ1 inhibitor counter-screen hit in parental CHO cells; shares compounds with KCNQ1 inh; AID 588366; parental CHO-K1, FluxOR thallium flux fluorescence ratio; stronger effect = lower value; zero means no signal rise above baseline; fluorescence ratio (Tl flux) at 10 µM; 1,600 tested, 21% active;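 active = mean of duplicate thallium-flux fluorescence ratios in parental host cells more than 5 SD below the buffer control mean, cut at about 0.38 in these data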;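 note: ratio is peak minus minimum fluorescence divided by baseline fluorescence; actives read low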
KCNQ1 ephys val: confirmation of human KCNQ1 potassium channel inhibitors by electrophysiology | shares compounds with KCNQ1 inh | KCNQ1-CHO cells, automated patch clamp current | calls only at 10 µM | 490 tested, 20% active | AID 624120;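 active = KCNQ1 current drop exceeding 3 SD of negative control wells, seen in both duplicate runs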;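 note: steady state current during a 2 s step from -80 to +40 mV; negative values mean current inhibition and positive values mean potentiation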
KCNQ2 spec: selectivity of KCNQ1 inhibitors: inhibition of rat KCNQ2 channel | shares compounds with KCNQ1 inh | KCNQ2 cells, FluxOR thallium flux fluorescence | inhibition, % at 10 µM | 1,600 tested, 71% active;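 active = mean percent inhibition of the KCNQ2 thallium signal more than 5 SD above the buffer-only control wells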;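 note: KCNQ2 expressed in CHO cells; 0% = buffer control wells and 100% = XE-991 inhibitor control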
KCNQ1 KCNE1 spec: human KCNQ1/KCNE1 inhibition in KCNQ1 specificity screen. 1,600 tested, 77% active. KCNQ1/KCNE1 cells, FluxOR thallium flux fluorescence. shares compounds with KCNQ1 inh. inhibition, % at 10 µM. AID 652147;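 active = mean percent inhibition of duplicate wells above the buffer-only control mean plus 3 SD of those controls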;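 note: 0% = buffer only wells and 100% = XE-991 inhibitor control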
* hit, by the source's call; i = inactive; . = no result given; + = active, no number. The list is not random: actives were taken first. Their share in the collection is about 3.7%.

SMILES | Kir21 inh | KCNK3 inh | KCNK9 inh | KCNQ1 pot | KCNQ1 inh | hERG protect | KCNQ1 inh valid | CHO Tl flux | KCNQ2 spec | KCNQ1 KCNE1 spec | others
CN(C)c1ccc(N=Nc2ccccc2C(=O)OCC(=O)N(C)c2ccccc2)cc1 | 1.1 | i | i | i | 8* | -7 | 99* | 0.42 | 93%* | 121%* | KCNQ1 ephys val=i
CCN1/C(=C\c2ccc3cc(C)ccc3[n+]2CC)Sc2cc(C)c(C)cc21 | -6 | i | i | i | 17* | -15 | 170* | 0.26* | i | i
Cc1noc(C)c1COc1ccc(C(=O)N2CCN(S(=O)(=O)c3ccc(F)cc3)CC2)cc1 | . | i | . | . | . | . | . | . | . | .
COc1cccc(NC(=O)COc2cc(O)c3c(c2)OC(C)(C)CC3=O)c1 | 0.82 | i | i | i | 7* | -13 | 49* | 0.44 | 78%* | 70%*
CC1CCc2c(sc3ncnc(SCC(=O)Nc4ccc(C(=O)O)cc4)c23)C1 (stereo unspecified) | 0.02 | i | i | i | i | -17 | . | . | . | .
CCN(CC)C(=O)c1ccc(COc2ccc(Cl)c(C)c2)o1 | -0.8 | i | i | i | 11* | -13 | 114* | 0.44 | 130%* | 109%* | KCNQ1 ephys val=i
COc1ccc(C(=O)NCc2nnc(SCC(=O)NC3CCCC3)o2)cc1 | -0.79 | i | i | i | i | -3 | . | . | . | .
C#CCCOC(=O)N1C2=NC(C(=O)OC)=C(C(=O)OC)[C@@H]3N(C)c4ccccc4[C@]23C[C@H]1C(=O)OC | 0.31 | i | i | i | i | -9 | . | . | . | .
O=C(Cc1ccc(Br)cc1)N1CCN(C(=O)c2ccccc2)CC1 | . | i | . | . | . | . | . | . | . | .
COc1ccc(Nc2nc(N3CCCC3)nc3ccccc23)c(OC)c1 | -0.25 | i | i | i | 7* | -20 | 112* | 0.38 | 81%* | 137%*
COc1ccc(NC(=O)CN(C)C(=O)c2c(C)nn(Cc3ccccc3)c2C)cc1 | 1.2 | i | i | i | i | -9 | . | . | . | .
C[C@H](NC(=O)c1nc[nH]c1C(=O)N1CCc2ccccc2C1)c1ccccc1 | . | i | . | . | . | . | . | . | . | .
O=C(Nc1ccncc1)Nc1cccc(F)c1 | 1.1 | i | i | i | 8* | -17 | 48* | 0.55 | i | 42%*
CCN(CC)C(C(=O)NC1CCCCC1)c1ccc(C)cc1 (stereo unspecified) | 1.1 | i | i | i | 7* | -11 | 75* | 0.45 | 65%* | 110%*
Cc1ccc(-c2csc(NC(=O)CSc3nc4ccccc4c(=O)n3CCCN(C)C)n2)cc1 | -1.6 | i | i | i | 8* | -46 | 118* | 0.29* | 101%* | 154%*
COc1ccccc1NC(=O)c1cc(C(=O)Nc2ccccc2OC)n(C)n1 | 1.2 | i | i | i | i | -4 | . | . | . | .
CCOc1ccc(S(=O)(=O)NC(Cc2c[nH]c3ccccc23)C(=O)O)cc1 (stereo unspecified) | -0.22 | i | i | i | i | -3 | . | . | . | .
C=CCNC(=S)Nc1ccc(Cl)cc1 | 2.7 | i | i | i | i | -9 | . | . | . | .
Cc1ccc(S(=O)(=O)/N=C2/NC(=O)/C(=C/c3ccc(Br)o3)S2)cc1 | -0.37 | i | i | i | i | -2 | . | . | . | .
CCOC(=O)c1sc(NC(=O)CN2CCN(c3ccc(OC)cc3)CC2)nc1C | -0.06 | i | i | i | i | -8 | . | . | . | .
Cc1ccc(-n2c(C)nc3c(cnn3-c3ccc(F)cc3)c2=O)cc1C | -0.1 | i | i | i | i | -3 | . | . | . | .
COc1ccc(NS(=O)(=O)c2ccc(-c3coc(C)n3)cc2)cc1OC | -0.01 | i | i | i | 8* | -13 | 124* | 0.52 | 84%* | 36%* | KCNQ1 ephys val=i
CCC1=C(OC(=O)N(CC)CC)N2C(=O)OC(=NCc3ccccc3)[C@]2(C)[C@H]2C1=CC[C@H]1C(=O)N(CC(=O)OC)C(=O)[C@H]12 | 0.25 | i | i | i | i | -8 | . | . | . | .
COc1cccc(NC(=O)N2CCC(NC(=O)C(Cc3ccccc3F)NC(C)=O)CC2)c1 (stereo unspecified) | 0 | i | i | i | i | -15 | . | . | . | .
O=C(O)Cc1ccc(O)c(O)c1 | 0.76 | i | i | i | i | -4 | . | . | . | .
SMILES | Kir21 inh | KCNK3 inh | KCNK9 inh | KCNQ1 pot | KCNQ1 inh | hERG protect | KCNQ1 inh valid | CHO Tl flux | KCNQ2 spec | KCNQ1 KCNE1 spec | others
CCc1c(C#N)c(SCCC(=O)Nc2ccc(F)cc2)nc2c1C(=O)CC(C)(C)C2 | -0.18 | i | i | i | 12* | -19 | 130* | 0.38* | 98%* | 160%*
CCc1cc(C(c2ccc(F)cc2)N2CCOCC2)c(NC(=O)c2ccccc2)s1 (stereo unspecified) | 1.2 | i | i | i | 10* | -7 | 100* | 0.37* | 99%* | 154%*
CCOc1ccc2noc3c2c1C(=O)c1ccccc1-3 | -13 | i | i | i | 32* | -48 | + | 0.018* | i | i
CCn1c(=S)sc2c(=O)[nH]c(SCC(=O)Nc3cc(OC)ccc3OC)nc21 | 2 | i | i | i | 10* | -18 | 66* | 0.45 | i | 89%*
CC1(C)CC(=O)C2=C(C1)N1C(=C(C#N)C2c2ccc(Cl)cc2)N=C(N)c2ccccc21 (stereo unspecified) | -0.04 | i | i | i | 8* | -11 | 74* | 0.41 | 77%* | 70%*
COc1ccc(-c2nc(N3CCCCCC3)sc2C(=O)c2ccccc2)cc1 | -1.1 | i | i | i | 7* | -16 | 56* | 0.43 | 105%* | 86%*
CC(C)C(NC(=O)c1ccccc1)C(=O)OCC(=O)N1CCCC1 (stereo unspecified) | . | i | . | . | . | . | . | . | . | .
N#Cc1ccc(COC(=O)c2cnc3ccccc3n2)cc1 | 0 | i | i | i | i | -8 | . | . | . | .
O=c1c2c(nc3n1CCCCC3)-c1ccccc1CC21CCCC1 | 0.56 | i | i | i | 8* | -1 | 122* | 0.41 | 115%* | 150%* | KCNQ1 ephys val=i
Cc1cccc(N2CCN(C(=O)c3noc4c3COc3ccc(C)cc3-4)CC2C)c1 (stereo unspecified) | 0.28 | i | i | i | 10* | -15 | 88* | 0.5 | 98%* | 112%*

Source: PubChem BioAssay (Johns Hopkins Ion Channel Center)
